Compounds with a hit are over-represented: about 3.5% of the library has one in this group of screens.
PglD inh: PglD (C. jejuni) enzyme inhibition; inhibition, % at 12.5 µM; 360,000 tested, 0.098% active; purified PglD enzyme, DTNB colorimetric CoA detection; in the data active means inhibition above about 16%, passing the limit was not always enough
DENV2 CPE rescue: protects cells from dengue virus 2 cytopathic effect | DENV2-infected cells, cytopathic effect rescue, plate reader | CPE inhibition, % at 9.99 µM | 350,000 tested, 1.7% active | AID 651640; in the data active means CPE inhibition above about 20%, passing the limit was not always enough; tested in BHK-21 cells;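 further: 0% = median of neutral control wells and 100% = median of positive control wells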
rRNA inh HTS: inhibitors of bacterial rRNA selective over humanized ribosomes; E. coli WT GFP vs humanized-ribosome RFP mutants, fluorescence, 24 h; hits give low values; DMSO median 0, no signal -100; GFP signal change (wild-type ribosome), % (no concentration beside the values); 350,000 tested, 1.6% active; AID 720706;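 active means significant combined selectivity score with lowered wild-type GFP, culture density cut under 30%, mutant RFP and density less affected; inactive means any of these conditions unmet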
Env fusion inh: inhibitors of HIV Env-mediated cell fusion; HeLa-JRFL Env/CEM21 cell fusion, luciferase; inhibition, % at 12.3 µM; 360,000 tested, 1.1% active;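 active means mean replicate inhibition score of at least 50 and every replicate individually at or above 50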;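 further: 0% = plate neutral controls and 100% = maraviroc near 300 nM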
FN deposition inh: fibronectin deposition inhibition. AH1F fibroblasts, Alexa488-fibronectin deposition fluorescence, overnight. inhibition, % at 12.6 µM. 350,000 tested, 0.086% active. AID 743247;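 active means mean inhibition across replicates of 30% or more, regardless of how many single replicates reach that level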;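 further: positive control wells lacked labelled fibronectin entirely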
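Assay system: AH1F fibroblasts assembling fluorescent fibronectin matrix; Amount: 10000 AH1F cells per well; Buffer or medium: DMEM, 2% serum; Probe or stimulus: Alexa488-fibronectin, 24 nM final in well; Doses: single compound dose, delivered by pin transfer; Incubation: 1 h adhesion, overnight exposure; Measured by: fluorescence 485/525 nm; Read-out: fibronectin deposition inhibition.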
PGC1a acetyl inh: PGC1a acetylation modulation, inhibitor mode | inhibition, % at 15.6 µM | U2OS PGC1a acetylation, AlphaScreen anti-acetyl-lysine; with virally co-expressed GCN5 acetyltransferase | 350,000 tested, 0.17% active;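 active means every replicate shows inhibition of at least 40%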;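 further: 0% = neutral control wells and 100% = positive control wells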
* = called active by the depositor; [ ] = another dose, or the depositor's remark.

Results for O=C(C[C@@H]1CC[C@@H]2[C@H](COC[C@H](O)CN2C(=O)Nc2ccc(F)cc2)O1)NCCc1ccccc1 ?
PglD inh: -8; DENV2 CPE rescue: inconclusive; rRNA inh HTS: -4; Env fusion inh: -12[16.7 µM]; FN deposition inh: -3; PGC1a acetyl inh: 1

What do the screens show for `Cc1nn(Cc2ccc(Cl)cc2)c(C)c1NC(=O)c1cc(-c2ccc3c(c2)OCO3)on1`?
Env fusion inh: 30; FN deposition inh: 5; PGC1a acetyl inh: 8

What do the screens show for `COc1ccc(S(=O)(=O)N(C)C[C@H]2OCCCC[C@H](C)Oc3ccc(NS(=O)(=O)c4cccs4)cc3C(=O)N([C@H](C)CO)C[C@H]2C)cc1`?
PglD inh: -2; DENV2 CPE rescue: 63*; rRNA inh HTS: 0; Env fusion inh: -42[16.7 µM]; PGC1a acetyl inh: -1

What do the screens show for `CCS(=O)(=O)N1CC(=O)N2[C@H](CO)[C@@H](c3ccc(C#CCC(C)C)cc3)[C@@H]2C1`?
DENV2 CPE rescue: 48*; rRNA inh HTS: -4; PGC1a acetyl inh: -2

What do the screens show for `CCOc1ccc(S(=O)(=O)Nc2ccc(S(=O)(=O)N3CCCC3)cc2)cc1`?
PglD inh: -4; rRNA inh HTS: -27*; PGC1a acetyl inh: 2

How did Cc1ccc(S(=O)(=O)Nc2ccc3c(c2)C(=O)N([C@@H](C)CO)C[C@H](C)[C@@H](CN(C)S(=O)(=O)c2ccc(F)cc2)O3)cc1 do in these assays?
DENV2 CPE rescue: 7; rRNA inh HTS: 0; Env fusion inh: 8[16.7 µM]; PGC1a acetyl inh: 5

Results for O=C(CCCCCCCC(=O)NNC(=O)Nc1ccccc1)NNC(=O)Nc1ccccc1 ?
DENV2 CPE rescue: 115*; rRNA inh HTS: 20; FN deposition inh: -6

What do the screens show for `CC1(C(=O)NCc2cc(F)cc(C(F)(F)F)c2)C=CC2(CCCCC2)N1C(=O)c1ccccc1` (stereo not drawn)?
PglD inh: 1; DENV2 CPE rescue: 100*; rRNA inh HTS: 5; Env fusion inh: 10; FN deposition inh: 9; PGC1a acetyl inh: -12

Results for COc1ccc(C(=O)Nc2ccc3c(c2)OC[C@@H](C)N(C)C[C@@H](C)[C@@H](OC)CN(C)C3=O)cc1 ?
PglD inh: 0; DENV2 CPE rescue: -1; rRNA inh HTS: 0; Env fusion inh: 16[16.7 µM]; FN deposition inh: 6

How did Cc1cccc(Oc2coc3cc(OC(=O)c4cncc(Br)c4)ccc3c2=O)c1 do in these assays?
PglD inh: 2; DENV2 CPE rescue: -3; rRNA inh HTS: -18*; Env fusion inh: 14; FN deposition inh: -3

What do the screens show for `CO[C@@H]1CN(C)C(=O)c2ccc(NC(=O)C3CCC3)cc2OC[C@H](C)N(C)C[C@@H]1C`?
PglD inh: 3; DENV2 CPE rescue: 6; rRNA inh HTS: 5; FN deposition inh: -1

Results for CN(C)C(=O)C[C@@H]1CC[C@H]2[C@@H](COc3ccc(NC(=O)C4CCC4)cc3C(=O)N2C)O1 ?
DENV2 CPE rescue: 17; rRNA inh HTS: 1; FN deposition inh: 6; PGC1a acetyl inh: 6

What do the screens show for `O=C1C(=O)c2ccccc2C(O)=C1c1cccc([N+](=O)[O-])c1`?
PglD inh: -5; DENV2 CPE rescue: 3; rRNA inh HTS: -24*; Env fusion inh: 7; FN deposition inh: -10; PGC1a acetyl inh: 21

What do the screens show for `C[C@@H](O)C#Cc1ccc2c(c1)O[C@H](CN(C)C(=O)c1ccccc1)[C@@H](C)CN([C@@H](C)CO)S2(=O)=O`?
PglD inh: -2; DENV2 CPE rescue: 17; rRNA inh HTS: 3; Env fusion inh: -15[16.7 µM]; FN deposition inh: 3; PGC1a acetyl inh: -9

How did CCc1ccccc1NC(=O)c1ccc(OCc2c(C)noc2C)cc1 do in these assays?
PglD inh: -3; DENV2 CPE rescue: 13; rRNA inh HTS: -20*; Env fusion inh: 13; FN deposition inh: 5; PGC1a acetyl inh: -1

How did O=C(NC1CCCCC1)C(c1cccs1)N(C(=O)Cc1c[nH]c2ccccc12)c1ccc(F)cc1 (stereo not drawn) do in these assays?
PglD inh: 1; Env fusion inh: 87*; FN deposition inh: 1; PGC1a acetyl inh: -5

Source: PubChem (Broad Institute)
